hERG rescue: compounds protecting human hERG from proarrhythmic drug block; AID 1511; Q12809; 310,000 compounds, 0.51% hits; activation (rescue from dofetilide block), less the hit threshold, % at 10 µM; CHO-hERG, FluxOR thallium flux, dofetilide IC70 present;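 active = activation above the mean of controls blocked by dofetilide plus 5 SD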;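 also: thallium influx through hERG after potassium depolarization seen as dye fluorescence rise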
Target sequence (Q12809 whole entry, looked up): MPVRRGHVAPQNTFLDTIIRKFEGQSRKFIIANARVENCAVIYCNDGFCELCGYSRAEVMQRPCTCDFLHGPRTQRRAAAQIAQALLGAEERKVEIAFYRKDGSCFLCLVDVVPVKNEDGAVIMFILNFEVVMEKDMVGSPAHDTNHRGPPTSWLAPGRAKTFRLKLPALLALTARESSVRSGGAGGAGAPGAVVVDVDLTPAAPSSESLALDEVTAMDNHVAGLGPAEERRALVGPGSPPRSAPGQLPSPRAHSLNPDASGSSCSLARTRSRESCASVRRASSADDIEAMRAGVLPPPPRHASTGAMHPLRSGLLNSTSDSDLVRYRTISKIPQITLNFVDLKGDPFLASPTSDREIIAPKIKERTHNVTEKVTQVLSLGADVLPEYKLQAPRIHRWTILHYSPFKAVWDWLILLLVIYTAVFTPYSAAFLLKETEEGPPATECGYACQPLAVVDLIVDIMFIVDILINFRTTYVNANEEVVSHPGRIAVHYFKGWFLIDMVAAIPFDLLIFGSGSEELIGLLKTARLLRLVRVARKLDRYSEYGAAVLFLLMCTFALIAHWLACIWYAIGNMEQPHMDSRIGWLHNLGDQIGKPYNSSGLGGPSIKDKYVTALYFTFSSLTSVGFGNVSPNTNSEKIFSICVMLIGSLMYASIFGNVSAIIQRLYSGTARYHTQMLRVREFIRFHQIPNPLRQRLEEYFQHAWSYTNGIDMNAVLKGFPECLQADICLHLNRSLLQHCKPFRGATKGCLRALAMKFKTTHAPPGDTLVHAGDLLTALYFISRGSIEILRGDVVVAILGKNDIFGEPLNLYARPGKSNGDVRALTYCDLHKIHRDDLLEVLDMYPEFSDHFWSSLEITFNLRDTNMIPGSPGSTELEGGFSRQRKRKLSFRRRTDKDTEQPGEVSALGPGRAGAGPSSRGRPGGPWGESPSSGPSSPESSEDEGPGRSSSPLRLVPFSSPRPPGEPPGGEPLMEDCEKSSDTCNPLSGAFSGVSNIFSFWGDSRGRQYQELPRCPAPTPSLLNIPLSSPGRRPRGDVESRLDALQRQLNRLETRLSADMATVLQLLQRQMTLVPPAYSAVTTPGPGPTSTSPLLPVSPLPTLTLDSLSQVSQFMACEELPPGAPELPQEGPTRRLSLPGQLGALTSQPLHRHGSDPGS
KCNQ1 pot: potentiates or activates the human KCNQ1 potassium channel; CHO-K1 KCNQ1, thallium flux FluxOR fluorescence; active compounds read high; B-score at 10 µM; 310,000 compounds, 0.35% hits; AID 2648;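 active = fluorescence ratio B-score, a plate-corrected score, at least three library SD, with initial intensity B-score within 5 SD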
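System: Stable KCNQ1 CHO-K1 line | Incubation: 90 min dye loading and 20 min compound exposure, both at room temperature | Measure: Ratio B score | Medium: Assay buffer for compound exposure, DMSO matched across wells | Compound dosing: Single-concentration screen | Probe or stimulus: K+/Tl+ depolarizing stimulus | Measured by: Kinetic FluxOR fluorescence, 10 s baseline plus 110 s post-stimulus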
KCNK3 inh: human KCNK3 channel inhibition, primary screen. O14649. CHO-KCNK3 thallium flux, FluxOR fluorescence; active compounds read low. B-score at 10 µM. 340,000 compounds, 0.84% hits. AID 602410;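 active = B-score under library mean minus 4 SD, starting fluorescence ratio at most library mean plus 5 SD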;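 also: more negative B-score means stronger inhibition of thallium flux through KCNK3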
KCNK9 block: inhibitors of human KCNK9 two-pore domain potassium channel; HEK293 KCNK9, FluxOR thallium flux fluorescence; active compounds read low; B-score at 10 µM; 310,000 compounds, 1.2% hits; AID 488922;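 active = ratio B-score over 3 SD below the library mean, with starting fluorescence within 5 SD of its mean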;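 also: negative B-score means less thallium flux so channel inhibition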
Kir21 inh: inhibitors of mouse Kir2.1 inward-rectifier potassium channel; P35561; HEK293-Kir2.1, FluxOR thallium flux fluorescence; active compounds read low; B-score at 10 µM; 310,000 compounds, 0.85% hits;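 active = fluorescence ratio B-score at or below minus 3 SD of library scores, with starting-brightness B-score within 2 SD, cut at about -4.2 in these data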;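 also: channel flux triggered by added potassium and thallium sulfate stimulus; B-score of peak minus minimum fluorescence over baseline after thallium stimulus; more negative B-score means stronger Kir2.1 block with less thallium influx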
KCNQ1 block: blocks the human KCNQ1 potassium channel. P51787. CHO-K1 KCNQ1, FluxOR thallium flux fluorescence; active compounds read high. B-score at 10 µM. 310,000 compounds, 1.3% hits. AID 2642;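 active = compounds whose thallium flux B-score, printed positive for inhibition, exceeds three library SD while starting fluorescence stays within three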;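 also: channel opened by potassium depolarization with thallium stimulus after 20 min compound exposure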
KCNQ1 inh valid: confirmation of human KCNQ1 potassium channel inhibitors; inhibition, % at 10 µM; 1,600 compounds, 93% hits; shares compounds with KCNQ1 block; KCNQ1 cell line, FluxOR thallium flux fluorescence;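 active = primary screen active, with duplicate mean exceeding buffer control mean plus 3 SD of buffer wells, cut at about 28% in these data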
CHO Tl flux: activity in parental CHO cells lacking KCNQ1; shares compounds with KCNQ1 block; 1,600 compounds, 21% hits; parental CHO-K1, FluxOR thallium flux fluorescence ratio; active compounds read low; zero means no signal rise above baseline; AID 588366; fluorescence ratio (Tl flux) at 10 µM;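 active = mean of duplicate thallium-flux fluorescence ratios in parental host cells more than 5 SD below the buffer control mean, cut at about 0.38 in these data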;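 also: ratio is peak minus minimum fluorescence divided by baseline fluorescence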
KCNQ1 APC inh: human KCNQ1 inhibition validated by electrophysiology | shares compounds with KCNQ1 block | calls only at 10 µM | KCNQ1-CHO cells, automated patch clamp current | 490 compounds, 20% hits;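 active = KCNQ1 current drop exceeding 3 SD of negative control wells, seen in both duplicate runs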;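 also: steady state current during a 2 s step from -80 to +40 mV; negative values mean current inhibition and positive values mean potentiation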
KCNQ2 spec: rat KCNQ2 inhibition in KCNQ1 inhibitor specificity screen; shares compounds with KCNQ1 block; KCNQ2 cells, FluxOR thallium flux fluorescence; inhibition, % at 10 µM; 1,600 compounds, 71% hits;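 active = mean percent inhibition of the KCNQ2 thallium signal more than 5 SD above the buffer-only control wells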;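 also: KCNQ2 expressed in CHO cells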
KCNQ1 KCNE1 spec: selectivity of KCNQ1 inhibitors: inhibition of human KCNQ1/KCNE1 channel; 1,600 compounds, 77% hits; AID 652147; KCNQ1/KCNE1 cells, FluxOR thallium flux fluorescence; inhibition, % at 10 µM; shares compounds with KCNQ1 block;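 active = mean percent inhibition of duplicate wells above the buffer-only control mean plus 3 SD of those controls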
KCNK9 block conf: confirmation of human KCNK9 potassium channel inhibitors | shares compounds with KCNK9 block | inhibition, % at 10 µM | AID 492992 | HEK293 KCNK9 cells, FluxOR thallium flux fluorescence | 4,900 compounds, 43% hits;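 active = thallium signal inhibited by more than 5 SD of the compound-free buffer control wells, on both duplicate plates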
Kir21 sel: selectivity of KCNK9 modulators against mouse Kir2.1; AID 492993; inhibition, % at 10 µM; shares compounds with KCNK9 block; 4,900 compounds, 4% hits; Kir2.1 cells, FluxOR thallium flux fluorescence;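 active = thallium signal drop more than 5 SD beyond the mean of the no-compound control wells, seen in both duplicate plates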;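 also: signal is fluorescence rise after thallium addition divided by baseline fluorescence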
KCNK9 uninduced: second counter-screen for KCNK9 modulators: effect in non-induced cells; 4,900 compounds, 40% hits; shares compounds with KCNK9 block; non-induced KCNK9-HEK293, FluxOR thallium flux; AID 492997; inhibition, % at 10 µM;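 active = thallium signal drop beyond 5 SD of the untreated control mean, on both duplicate plates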
A number is an active result; - = inactive; . = no result shown; + = active, no number. This is a sample that favours compounds with a hit; in the whole collection about 3.7% have one here.

SMILES	hERG rescue	KCNQ1 pot	KCNK3 inh	KCNK9 block	Kir21 inh	KCNQ1 block	KCNQ1 inh valid	CHO Tl flux	KCNQ2 spec	KCNQ1 KCNE1 spec	KCNK9 block conf	Kir21 sel	KCNK9 uninduced	others
CCOc1ccc(-c2n[nH]c(=S)c3ccccc23)cc1	-	-	-	-	-	-	.	.	.	.	.	.	.
COc1ccc(CCC(=O)Nc2nc(C)c(C(=O)N(C)C)s2)cc1	-	-	-	-	-	-	.	.	.	.	.	.	.
Cc1ccc(CCc2nnc(SCC(=O)Nc3cccc(Cl)c3)n2-c2ccccc2)o1	-	-	-	-	-	-	.	.	.	.	-	-	-
COc1ccc2c(c1)-c1nc(NC(=O)c3cccs3)sc1CC2	-	-	-	-16.1	-	7	107.5	-	100.3%	189.5%	75.0%	-	35.0%	KCNQ1 APC inh=-
CCOC(=O)c1sc(NC(=O)c2ccc(OC)cc2)nc1C	-	-	-	-	-	-	.	.	.	.	.	.	.
CCCN(CC(=O)Nc1cc(Cl)cc(Cl)c1)CC(=O)Nc1ccc(F)c(F)c1F	-	-	-	-13.3	-	6	132.0	0.331	119.3%	159.0%	55.0%	-	46.5%
CCOC(=O)c1cnc(-n2nc(C)cc2C)nc1NC1CCCCC1	-	-	-	-	-	11	76	-	108%	107%	.	.	.
Cc1ccccc1OCCCCc1c(C)n[nH]c1C	-	-	-	-	-	7	109	-	97%	80%	.	.	.	KCNQ1 APC inh=-
CC1CCC2(CC1)NC(=O)N(CC(=O)Nc1ccc(C(N)=O)cc1)C2=O (configuration not stated)	.	.	-	.	.	.	.	.	.	.	.	.	.
O=C(Nc1ccccc1)Nc1nc(-c2ccc(F)c(F)c2)cs1	-	-	-	-	-	6	72.0	-	83.7%	81.5%	.	.	.
CCN(Cc1ccccc1)C(c1ccc(C)cc1)c1nnnn1C(C)(C)CC (configuration not stated)	-	-	-	-12.8	-	8	111.5	-	112.0%	85.5%	58.5%	-	50.0%	KCNQ1 APC inh=-
S=C(Nc1ccc(Cc2ccncc2)cc1)Nc1cccc(Cl)c1	-	-	-	-	-	8	67.5	-	86.3%	37.0%	-	-	-
CCOC(=O)C1CCN(C(=O)Cn2cnc3sc(C)c(S(=O)(=O)N4CCOCC4)c3c2=O)CC1	-	-	-	-	-	-	.	.	.	.	.	.	.
COc1ccc(-c2noc(CCC(=O)N3CCN(c4ccc(F)cc4)CC3)n2)cc1	.	.	-	.	.	.	.	.	.	.	.	.	.
Clc1ccccc1CSc1cc2c(nn1)-c1ccccc1CC2	-	-	-	-11.1	-	9	81.5	-	97.3%	128.0%	46.0%	-	43.0%
Cc1ccc(SCCNC(=S)Nc2cc(C)cc(C)c2)cc1	-	-	-	-	-	9	69	-	71%	77%	.	.	.
O=C(COc1ccccc1Cl)c1ccc2c(c1)CCCC2	-	-	-	-	-	6	94.0	-	92.3%	119.0%	-	-	37.0%	KCNQ1 APC inh=-
Cc1cc(C)c(S(=O)(=O)c2ccccc2C)c(SCC(C)C)n1	-	-	-	-14.2	-	9	115.0	-	112.0%	95.0%	50.0%	-	41.5%	KCNQ1 APC inh=-
CCOc1ccc(NC(=S)Nc2ccc(OCC)cc2)cc1	-	-	-	-	-	-	.	.	.	.	.	.	.
O=C(CCC1CCCCC1)NC1CCCCC1	.	.	-	.	.	.	.	.	.	.	.	.	.
Clc1cccc(-c2cc3nc4c(c(N5CCN(c6cnccn6)CC5)n3n2)CCCC4)c1	-	-	-8.77	-13.3	-	8	100.0	-	119.0%	162.0%	46.0%	-	36.0%	KCNQ1 APC inh=-
O=S(=O)(c1ccc(Cl)s1)N1CCC(Cc2ccccc2)CC1	-	-	-	-	-	6	71.5	-	113.7%	56.0%	-	-	-
Cc1noc(C)c1S(=O)(=O)Nc1ccc2c(c1)C(=O)N([C@H](C)CO)C[C@H](C)[C@@H](CN(C)Cc1ccc(C(=O)O)cc1)O2	.	.	-	.	.	.	.	.	.	.	.	.	.
O=c1oc2c(-c3cccc(F)c3)cc(O)cc2s1	-	-	-	-	-	11	74	-	-	64%	.	.	.
Cc1ccc(C)c(S(=O)(=O)NCc2ccc(C(=O)N3CCC(Cc4ccccc4)CC3)cc2)c1	-	-	-	-	-	7	77.0	-	92.3%	95.0%	.	.	.
COc1ccc(Cc2nnc(NS(=O)(=O)c3ccc([N+](=O)[O-])cc3)s2)cc1	-	-	-	-	-	-	.	.	.	.	.	.	.
Cc1ccccc1-c1nc(CN2CCC(C(=O)N3CCN(c4ccccn4)CC3)CC2)c(C)o1	-	-	-	-	-	-	.	.	.	.	.	.	.
CCn1c(=O)n(CC)c2cc(N3CCCC3)c(NC(=O)c3cc(Br)ccc3OC)cc21	-	-	.	-17.6	-	9	161.5	0.327	122.7%	+	72.0%	-	-
Clc1ccc(C(c2nnnn2CCc2ccccc2)N2CCSCC2)cc1 (configuration not stated)	-	-	-	-14.1	-	7	116.0	-	105.7%	82.0%	56.0%	-	45.5%	KCNQ1 APC inh=-

Screening data: PubChem, Johns Hopkins Ion Channel Center
